Source: ChEMBL document CHEMBL2311531, “Synthesis and antioxidant activities of 2-oxo-quinoline-3-carbaldehyde Schiff-base derivatives” (Bioorg Med Chem Lett, 2013)

Key:
Type in all cases: functional
[1] = Antioxidant activity assessed as hydroxyl radical scavenging activity after 1 hr by spectrophotometry
In short: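 Salicylate method: 20 mM sodium salicylate, 1.5 mM FeSO4, sample at various concentrations and 6 mM H2O2 (stock levels) mixed, held 1 h in 37 °C water bath, A510 read against blank. Scavenging % from absorbance with vs without sample; triplicate; IC50 as concentration scavenging 50% of radicals.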

[2] = Antioxidant activity assessed as superoxide anion radical scavenging activity after 5 mins by spectrophotometry
In short: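 Pyrogallol autoxidation at room temperature: sample in DMF at various concentrations added to 0.05 M Tris-HCl with 30 mM 1,2,3-trihydroxybenzene (stock), 5 min reaction, stopped with 8.0 M HCl (stock), A320 read against blank. Scavenging % from absorbance with vs without sample; triplicate; IC50 as concentration scavenging 50% of radicals.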

[3] = Antioxidant activity assessed as ABTS radical scavenging activity after 3 mins by spectrophotometry
In short: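 ABTS radical cation from 2 mM ABTS stock in PBS pH 7.4 reacted with 70 mM K2S2O8, standing in dark at room temperature 15-16 h; diluted with PBS to A734 0.700 ± 0.030. Sample solutions at several concentrations mixed with radical solution, absorbance read after 3 min at ambient temperature; PBS blank. Triplicate; IC50 as concentration scavenging 50% of radicals.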

[4] = Antioxidant activity assessed as DPPH scavenging activity after 30 mins by spectrophotometry
In short: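 Sample in DMF at several concentrations added to 0.004% (w/v) DPPH in ethanol, incubated at 37 °C, A517 read after 30 min. Scavenging % = (Acontrol − Atest)/Acontrol × 100, control lacking scavenger. Triplicate; IC50 as concentration scavenging 50% of radicals.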

Which IC50 ([1]; read-out: IC50) does the source give for `Cc1ccc2[nH]c(=O)c(/C=N/NC(=O)CS(N)(=O)=O)cc2c1` here?
The IC50 was 5.83 mM.

What about the IC50 ([2]; read-out: IC50) of the same compound?
The IC50 was 147 µM.

And the IC50 [3]?
The IC50 was 9.17 µM.

And the IC50 ([4]; read-out: IC50)?
Its IC50 is 3350 µM.

What does the source list for `O=c1[nH]c2ccccc2cc1/C=N/Nc1ccc([N+](=O)[O-])cc1`?
IC50 ([1]; read-out: IC50): 0.245 mM; IC50 [2]: Not Active; IC50 [3]: 11.4 µM; IC50 ([4]; read-out: IC50): 170 µM

Which IC50 ([1]; read-out: IC50) does the source give for `Cc1ccc2[nH]c(=O)c(/C=N/CCO)cc2c1` here?
Its IC50 is 4.18 mM.

And the IC50 ([2]; read-out: IC50)?
The IC50 was 1480 µM.

And the IC50 [3]?
Its IC50 is 1190 µM.

What about the IC50 ([4]; read-out: IC50) of the same compound?
Its IC50 is 498 µM.

With `Cc1ccc2[nH]c(=O)c(/C=N/Nc3ccc([N+](=O)[O-])cc3[N+](=O)[O-])cc2c1` as the compound, how does the IC50 ([1]; read-out: IC50) read?
The IC50 was 0.749 mM.

And the IC50 [2]?
The IC50 was “Not Active”.

What about the IC50 [3] of the same compound?
Its IC50 is 144 µM.

And the IC50 [4]?
Its IC50 is “Not Active”.

Which IC50 ([1]; read-out: IC50) does the source give for `Cc1ccc2[nH]c(=O)c(/C=N/O)cc2c1` here?
The IC50 was 1.98 mM.

What about the IC50 ([2]; read-out: IC50) of the same compound?
The IC50 was 389 µM.

And the IC50 [3]?
The IC50 was 38.9 µM.

And the IC50 ([4]; read-out: IC50)?
Its IC50 is 160 µM.

For `Cc1ccc2[nH]c(=O)c(/C=N/c3ccc(O)cc3)cc2c1`, which IC50 [1] is on record?
Its IC50 is “Not Active”.

And the IC50 ([2]; read-out: IC50)?
Its IC50 is 235 µM.

And the IC50 [3]?
Its IC50 is 5.24 µM.

And the IC50 ([4]; read-out: IC50)?
The IC50 was 88.5 µM.

What does the source list for `O=c1[nH]c2ccccc2cc1/C=N/Cc1ccccc1`?
IC50 ([1]; read-out: IC50): 3.14 mM; IC50 ([2]; read-out: IC50): 329 µM; IC50 [3]: 368 µM; IC50 [4]: Not Active

Which results are given for `O=c1[nH]c2ccccc2cc1/C=N/Nc1ccccc1`?
IC50 ([1]; read-out: IC50): 1 mM; IC50 ([2]; read-out: IC50): 306 µM; IC50 [3]: 11.8 µM; IC50 ([4]; read-out: IC50): 76.5 µM

With `N/N=C/c1cc2ccccc2[nH]c1=O` as the compound, how does the IC50 ([1]; read-out: IC50) read?
Its IC50 is 0.365 mM.

And the IC50 ([2]; read-out: IC50)?
Its IC50 is 184 µM.

What about the IC50 [3] of the same compound?
Its IC50 is 20.6 µM.

What about the IC50 ([4]; read-out: IC50) of the same compound?
Its IC50 is 729 µM.

With `Cc1ccc2[nH]c(=O)c(/C=N/Cc3ccccc3)cc2c1` as the compound, how does the IC50 ([1]; read-out: IC50) read?
Its IC50 is 6.92 mM.

What about the IC50 ([2]; read-out: IC50) of the same compound?
The IC50 was 310 µM.

And the IC50 [3]?
Its IC50 is 607 µM.

What about the IC50 [4] of the same compound?
The IC50 was “Not Active”.

Which IC50 ([1]; read-out: IC50) does the source give for `O=c1[nH]c2ccccc2cc1/C=N/Nc1ccc([N+](=O)[O-])cc1[N+](=O)[O-]` here?
Its IC50 is 0.375 mM.

What about the IC50 [2] of the same compound?
The IC50 was “Not Active”.

What about the IC50 [3] of the same compound?
The IC50 was 142 µM.

And the IC50 ([4]; read-out: IC50)?
The IC50 was 190 µM.

Which IC50 ([1]; read-out: IC50) does the source give for `Cc1ccc2[nH]c(=O)c(/C=N/N)cc2c1` here?
The IC50 was 0.79 mM.

And the IC50 ([2]; read-out: IC50)?
The IC50 was 153 µM.

What about the IC50 [3] of the same compound?
The IC50 was 11.3 µM.

And the IC50 ([4]; read-out: IC50)?
The IC50 was 641 µM.

Which IC50 ([1]; read-out: IC50) does the source give for `NS(=O)(=O)c1ccc(/N=C/c2cc3ccccc3[nH]c2=O)cc1` here?
The IC50 was 0.266 mM.

And the IC50 ([2]; read-out: IC50)?
The IC50 was 169 µM.

What about the IC50 [3] of the same compound?
The IC50 was 1610 µM.

What about the IC50 ([4]; read-out: IC50) of the same compound?
Its IC50 is 266 µM.

For `O=C(Cc1ccncc1)N/N=C/c1cc2ccccc2[nH]c1=O`, which IC50 ([1]; read-out: IC50) is on record?
The IC50 was 5.09 mM.

What about the IC50 ([2]; read-out: IC50) of the same compound?
The IC50 was 197 µM.

What about the IC50 [3] of the same compound?
Its IC50 is 485 µM.

What about the IC50 ([4]; read-out: IC50) of the same compound?
Its IC50 is 2850 µM.

Which results are given for `NS(=O)(=O)CC(=O)N/N=C/c1cc2ccccc2[nH]c1=O`?
IC50 ([1]; read-out: IC50): 8.73 mM; IC50 ([2]; read-out: IC50): 256 µM; IC50 [3]: 8.91 µM; IC50 ([4]; read-out: IC50): 1290 µM

For `CCCC/N=C/c1cc2cc(C)ccc2[nH]c1=O`, which IC50 ([1]; read-out: IC50) is on record?
Its IC50 is 3.56 mM.

And the IC50 ([2]; read-out: IC50)?
Its IC50 is 379 µM.

And the IC50 [3]?
Its IC50 is 43.3 µM.

And the IC50 ([4]; read-out: IC50)?
Its IC50 is 63.2 µM.

For `Cc1ccc2[nH]c(=O)c(/C=N/c3ccccc3O)cc2c1`, which IC50 ([1]; read-out: IC50) is on record?
Its IC50 is 1.35 mM.

What about the IC50 ([2]; read-out: IC50) of the same compound?
Its IC50 is 286 µM.

What about the IC50 [3] of the same compound?
The IC50 was 8.24 µM.

And the IC50 ([4]; read-out: IC50)?
The IC50 was 26.2 µM.

Which IC50 [1] does the source give for `O=c1[nH]c2ccccc2cc1/C=N/c1ccc(O)cc1` here?
The IC50 was “Not Active”.

And the IC50 ([2]; read-out: IC50)?
Its IC50 is 306 µM.

And the IC50 [3]?
The IC50 was 7.15 µM.

What about the IC50 ([4]; read-out: IC50) of the same compound?
The IC50 was 92.1 µM.

Which IC50 [1] does the source give for `Cc1ccc2[nH]c(=O)c(/C=N/c3ccc(C(=O)O)cc3)cc2c1` here?
Its IC50 is “Not Active”.

What about the IC50 ([2]; read-out: IC50) of the same compound?
Its IC50 is 409 µM.

What about the IC50 [3] of the same compound?
The IC50 was 222 µM.

And the IC50 [4]?
Its IC50 is “Not Active”.

With `Cc1ccc2[nH]c(=O)c(/C=N/c3ccc(S(N)(=O)=O)cc3)cc2c1` as the compound, how does the IC50 [1] read?
The IC50 was “Not Active”.

And the IC50 ([2]; read-out: IC50)?
Its IC50 is 258 µM.

What about the IC50 [3] of the same compound?
Its IC50 is 1200 µM.

What about the IC50 [4] of the same compound?
The IC50 was “Not Active”.

What does the source list for `O=C1O[C@H]([C@@H](O)CO)C(O)=C1O` [ASCORBIC ACID]?
IC50 ([1]; read-out: IC50): 0.0738 mM; IC50 ([2]; read-out: IC50): 15.6 µM; IC50 [3]: 12.8 µM; IC50 ([4]; read-out: IC50): 43.8 µM

With `O=C(O)c1ccc(/N=C/c2cc3ccccc3[nH]c2=O)cc1` as the compound, how does the IC50 [1] read?
The IC50 was “Not Active”.

And the IC50 ([2]; read-out: IC50)?
The IC50 was 381 µM.

And the IC50 [3]?
The IC50 was 438 µM.

What about the IC50 ([4]; read-out: IC50) of the same compound?
Its IC50 is 1660 µM.

Which IC50 ([1]; read-out: IC50) does the source give for `Cc1ccc2[nH]c(=O)c(/C=N/Nc3ccc([N+](=O)[O-])cc3)cc2c1` here?
The IC50 was 0.35 mM.

And the IC50 [2]?
Its IC50 is “Not Active”.

What about the IC50 [3] of the same compound?
Its IC50 is 8.25 µM.

What about the IC50 ([4]; read-out: IC50) of the same compound?
Its IC50 is 109 µM.

With `O=c1[nH]c2ccccc2cc1/C=N/O` as the compound, how does the IC50 ([1]; read-out: IC50) read?
The IC50 was 2.01 mM.

And the IC50 ([2]; read-out: IC50)?
Its IC50 is 463 µM.

And the IC50 [3]?
The IC50 was 31.8 µM.

What about the IC50 ([4]; read-out: IC50) of the same compound?
The IC50 was 118 µM.

Which IC50 ([1]; read-out: IC50) does the source give for `O=c1[nH]c2ccccc2cc1/C=N/CCO` here?
Its IC50 is 3.31 mM.

And the IC50 ([2]; read-out: IC50)?
The IC50 was 467 µM.

What about the IC50 [3] of the same compound?
The IC50 was 1210 µM.

What about the IC50 [4] of the same compound?
The IC50 was “Not Active”.

Which IC50 ([1]; read-out: IC50) does the source give for `Cc1ccc2[nH]c(=O)c(/C=N/Nc3ccccc3)cc2c1` here?
Its IC50 is 1.47 mM.

And the IC50 ([2]; read-out: IC50)?
Its IC50 is 309 µM.

What about the IC50 [3] of the same compound?
The IC50 was 8.47 µM.

And the IC50 ([4]; read-out: IC50)?
The IC50 was 62.4 µM.

Which results are given for `O=c1[nH]c2ccccc2cc1/C=N/c1ccccc1O`?
IC50 ([1]; read-out: IC50): 1.66 mM; IC50 ([2]; read-out: IC50): 237 µM; IC50 [3]: 11.7 µM; IC50 ([4]; read-out: IC50): 22.8 µM

For `Cc1cc(C(C)(C)C)c(O)c(C(C)(C)C)c1` [BUTYLATED HYDROXYTOLUENE], which IC50 ([1]; read-out: IC50) is on record?
The IC50 was 24.7 mM.

And the IC50 ([2]; read-out: IC50)?
Its IC50 is 254 µM.

What about the IC50 [3] of the same compound?
Its IC50 is 37 µM.

What about the IC50 ([4]; read-out: IC50) of the same compound?
Its IC50 is 65.8 µM.

With `CCCC/N=C/c1cc2ccccc2[nH]c1=O` as the compound, how does the IC50 ([1]; read-out: IC50) read?
Its IC50 is 7.68 mM.

And the IC50 ([2]; read-out: IC50)?
The IC50 was 246 µM.

What about the IC50 [3] of the same compound?
The IC50 was 1810 µM.

What about the IC50 ([4]; read-out: IC50) of the same compound?
The IC50 was 439 µM.

For `Cc1ccc2[nH]c(=O)c(/C=N/NC(=O)Cc3ccncc3)cc2c1`, which IC50 ([1]; read-out: IC50) is on record?
Its IC50 is 4.69 mM.

And the IC50 ([2]; read-out: IC50)?
The IC50 was 209 µM.

And the IC50 [3]?
Its IC50 is 882 µM.

And the IC50 ([4]; read-out: IC50)?
The IC50 was 3580 µM.
